In experiment [1] the target is T1, Metabotropic glutamate receptor 6 (Homo sapiens, UniProt O15303). The experiment is described as follows: Agonist activity of the compound at Metabotropic Excitatory Amino acid Receptors Expressed in CHO cells. mGlu6. The format is functional, cell-based. An outline of the steps:
(§1)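 CHO cells expressing mGlu2, mGlu4a or mGlu6, seeded 2 days before assay. Incubated 10 min in PBS with ligand, 10 µM forskolin and 1 mM IBMX. […] EC50 from dose-response, mean ± SEM of at least two independent experiments.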

The target of experiment [2] is T2, Metabotropic glutamate receptor 2 (Homo sapiens, UniProt Q14416). The experiment is described as follows: Agonist activity of the compound at Metabotropic Excitatory Amino acid Receptors Expressed in CHO cells. mGlu2. The format is functional, cell-based. The method, boiled down: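 CHO cells expressing mGlu2, mGlu4a or mGlu6, seeded 2 days before assay. Incubated 10 min in PBS with ligand, 10 µM forskolin and 1 mM IBMX. EC50 from dose-response, mean ± SEM of at least two independent experiments.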

The target of experiment [3] is T3, Metabotropic glutamate receptor 1 (Homo sapiens, UniProt Q13255). The experiment is described as follows: Agonist activity of the compound at Metabotropic Excitatory Amino acid Receptors Expressed in CHO cells. mGlu1-alpha. The format is functional, cell-based. An outline of the steps:
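CHO cells stably expressing mGlu1α, seeded 2 days before assay and labelled with [3H]inositol (1 µCi/mL) for 24 h. Ligand in PBS-LiCl for 20 min; total [3H]inositol mono-, bis- and trisphosphates by ion-exchange chromatography, fold over buffer-only control. EC50 from dose-response, mean ± SEM of at least two independent experiments.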

The target of experiment [4] is T1, Metabotropic glutamate receptor 6. The experiment is described as follows: Agonistic activity at mGlu6 receptor expressed in CHO cells. It is filed as functional, cell-based. The method, boiled down:
(§2)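 CHO cells expressing the receptor were kept at 37 °C in DMEM with 2 mM glutamine, 1% proline and 10% dialyzed FCS, and plated 2 days before assay. Cells were incubated 10 min in PBS with ligand, 10 µM forskolin and 1 mM IBMX, and cAMP was measured by RIA. Agonism is inhibition of forskolin-induced cAMP versus buffer-only control.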

The target of experiment [5] is T2, Metabotropic glutamate receptor 2. The experiment is described as follows: Agonistic activity at mGlu2 receptor expressed in CHO cells. It is filed as functional, cell-based. The method, boiled down:
as §2

For experiment [6], the target named is T4, Metabotropic glutamate receptor 4 (Homo sapiens, UniProt Q14833). The experiment is described as follows: Agonistic activity at mGlu4a receptor expressed in CHO cells. The format is functional, cell-based. An outline of the steps: as §2
Experiment [7] concerns the target T3, Metabotropic glutamate receptor 1. The experiment is described as follows: Agonistic activity at mGlu1-alpha receptor expressed in CHO cells. It is filed as functional, cell-based.
In experiment [8] the target is Glutamate receptor ionotropic, kainate. The experiment is described as follows: The compound was evaluated for agonist to competitive inhibition of radioligand ([3H]- kainic acid ) at Ionotropic glutamate receptor kainate. It is filed as functional.
The target of experiment [9] is Glutamate receptor ionotropic, AMPA (Rattus norvegicus, UniProt P19490+P19491+P19492+P19493). The experiment is described as follows: Agonistic activity at Ionotropic glutamate receptor AMPA of rat brain membrane using [3H]AMPA as radioligand. It is filed as functional.
Experiment [10] has as its target Glutamate NMDA receptor. The experiment is described as follows: The compound was evaluated for agonist activity at NMDA receptor in rat cortical wedge preparation. It is filed as functional. The method, boiled down: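 Rat cortical wedge under superfusion. Test and standard compounds were dissolved in the superfusion medium, and the potential difference between the recording and reference electrodes was charted.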

Experiment [11] concerns the target Glutamate NMDA receptor. The experiment is described as follows: Agonistic activity at NMDA receptor of rat brain membrane using [3H]MK-801 as radioligand. The format is functional. An outline of the steps:
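Rat brain membranes were prepared per Ransom and Stec. [3H]MK-801 binding was run on fully stimulated membranes, with incubation lengthened to 4 h.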

The target of experiment [12] is T4, Metabotropic glutamate receptor 4. The experiment is described as follows: Agonist activity of the compound at Metabotropic Excitatory Amino acid Receptors Expressed in CHO cells. mGlu4a. It is filed as functional, cell-based. An outline of the steps:
as §1

This passage reports EC50 and IC50 results from ChEMBL document CHEMBL1129268 (J Med Chem, 1996).

Where only a bound is given, the exact number is not on record here.

T2 sequence (Q14416 whole entry): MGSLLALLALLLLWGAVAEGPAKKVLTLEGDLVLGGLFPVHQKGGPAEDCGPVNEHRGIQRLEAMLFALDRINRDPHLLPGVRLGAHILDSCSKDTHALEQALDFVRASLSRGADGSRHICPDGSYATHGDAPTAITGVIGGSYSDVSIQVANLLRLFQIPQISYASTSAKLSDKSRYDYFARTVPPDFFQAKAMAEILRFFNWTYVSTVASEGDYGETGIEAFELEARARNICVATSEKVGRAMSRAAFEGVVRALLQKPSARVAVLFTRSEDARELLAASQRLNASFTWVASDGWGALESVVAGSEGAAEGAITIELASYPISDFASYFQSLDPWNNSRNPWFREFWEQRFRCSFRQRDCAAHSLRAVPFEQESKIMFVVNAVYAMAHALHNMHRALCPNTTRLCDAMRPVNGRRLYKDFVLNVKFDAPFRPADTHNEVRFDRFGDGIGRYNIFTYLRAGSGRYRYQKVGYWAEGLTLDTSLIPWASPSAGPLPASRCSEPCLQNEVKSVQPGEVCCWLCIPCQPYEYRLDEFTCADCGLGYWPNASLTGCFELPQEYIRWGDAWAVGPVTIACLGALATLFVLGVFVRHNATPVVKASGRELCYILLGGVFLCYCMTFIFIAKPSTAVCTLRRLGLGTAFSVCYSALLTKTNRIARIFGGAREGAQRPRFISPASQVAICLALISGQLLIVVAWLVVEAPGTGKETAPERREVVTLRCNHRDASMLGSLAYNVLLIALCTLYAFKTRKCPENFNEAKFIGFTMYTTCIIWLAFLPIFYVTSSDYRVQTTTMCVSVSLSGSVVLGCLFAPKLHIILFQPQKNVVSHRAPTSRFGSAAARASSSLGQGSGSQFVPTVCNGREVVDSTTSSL
T4 sequence (Q14833 whole entry): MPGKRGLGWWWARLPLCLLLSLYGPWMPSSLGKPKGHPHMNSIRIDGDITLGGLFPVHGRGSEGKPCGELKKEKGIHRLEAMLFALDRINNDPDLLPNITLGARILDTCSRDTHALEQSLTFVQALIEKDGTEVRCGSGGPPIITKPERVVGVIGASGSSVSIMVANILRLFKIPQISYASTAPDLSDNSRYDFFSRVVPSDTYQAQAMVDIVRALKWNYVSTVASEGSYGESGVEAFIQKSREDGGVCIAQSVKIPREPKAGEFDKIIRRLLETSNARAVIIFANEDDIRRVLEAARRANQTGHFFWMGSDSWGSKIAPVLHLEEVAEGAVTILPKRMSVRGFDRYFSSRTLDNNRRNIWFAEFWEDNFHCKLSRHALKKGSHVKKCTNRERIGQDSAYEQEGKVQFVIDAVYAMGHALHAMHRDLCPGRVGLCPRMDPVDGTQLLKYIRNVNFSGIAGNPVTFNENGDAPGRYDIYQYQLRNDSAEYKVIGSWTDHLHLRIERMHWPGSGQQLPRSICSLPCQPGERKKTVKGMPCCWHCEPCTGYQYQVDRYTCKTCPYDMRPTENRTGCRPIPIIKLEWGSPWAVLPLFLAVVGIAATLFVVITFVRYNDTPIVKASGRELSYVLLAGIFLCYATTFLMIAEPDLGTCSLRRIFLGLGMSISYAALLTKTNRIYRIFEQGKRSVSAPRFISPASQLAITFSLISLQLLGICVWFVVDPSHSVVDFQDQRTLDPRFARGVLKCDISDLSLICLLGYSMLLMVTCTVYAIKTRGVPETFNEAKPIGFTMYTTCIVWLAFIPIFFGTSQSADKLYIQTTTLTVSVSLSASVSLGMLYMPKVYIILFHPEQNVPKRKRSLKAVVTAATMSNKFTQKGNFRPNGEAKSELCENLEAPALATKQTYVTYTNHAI
T1 sequence (O15303 whole entry): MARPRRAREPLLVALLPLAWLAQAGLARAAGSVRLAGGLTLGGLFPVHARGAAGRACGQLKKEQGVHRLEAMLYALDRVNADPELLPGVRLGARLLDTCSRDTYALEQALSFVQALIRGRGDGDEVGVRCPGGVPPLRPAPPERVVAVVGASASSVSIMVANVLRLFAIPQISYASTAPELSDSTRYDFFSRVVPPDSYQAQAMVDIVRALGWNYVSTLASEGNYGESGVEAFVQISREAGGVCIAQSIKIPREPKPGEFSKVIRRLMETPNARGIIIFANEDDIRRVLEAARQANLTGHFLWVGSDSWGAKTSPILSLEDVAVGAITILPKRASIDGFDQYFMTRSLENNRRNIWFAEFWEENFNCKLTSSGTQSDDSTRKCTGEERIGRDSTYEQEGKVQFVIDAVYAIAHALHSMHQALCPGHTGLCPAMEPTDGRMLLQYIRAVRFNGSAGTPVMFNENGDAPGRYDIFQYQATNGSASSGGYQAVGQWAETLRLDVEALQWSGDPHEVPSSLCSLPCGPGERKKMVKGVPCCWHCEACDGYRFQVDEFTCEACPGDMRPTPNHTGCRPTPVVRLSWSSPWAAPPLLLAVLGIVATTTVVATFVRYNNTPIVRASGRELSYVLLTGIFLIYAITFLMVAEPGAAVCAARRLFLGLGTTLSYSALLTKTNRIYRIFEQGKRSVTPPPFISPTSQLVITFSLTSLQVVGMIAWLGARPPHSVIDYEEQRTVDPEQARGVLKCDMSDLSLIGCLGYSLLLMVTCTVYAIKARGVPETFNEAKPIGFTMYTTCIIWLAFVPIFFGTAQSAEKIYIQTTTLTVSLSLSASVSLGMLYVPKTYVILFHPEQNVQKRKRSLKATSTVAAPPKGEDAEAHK
T3 sequence (Q13255 whole entry): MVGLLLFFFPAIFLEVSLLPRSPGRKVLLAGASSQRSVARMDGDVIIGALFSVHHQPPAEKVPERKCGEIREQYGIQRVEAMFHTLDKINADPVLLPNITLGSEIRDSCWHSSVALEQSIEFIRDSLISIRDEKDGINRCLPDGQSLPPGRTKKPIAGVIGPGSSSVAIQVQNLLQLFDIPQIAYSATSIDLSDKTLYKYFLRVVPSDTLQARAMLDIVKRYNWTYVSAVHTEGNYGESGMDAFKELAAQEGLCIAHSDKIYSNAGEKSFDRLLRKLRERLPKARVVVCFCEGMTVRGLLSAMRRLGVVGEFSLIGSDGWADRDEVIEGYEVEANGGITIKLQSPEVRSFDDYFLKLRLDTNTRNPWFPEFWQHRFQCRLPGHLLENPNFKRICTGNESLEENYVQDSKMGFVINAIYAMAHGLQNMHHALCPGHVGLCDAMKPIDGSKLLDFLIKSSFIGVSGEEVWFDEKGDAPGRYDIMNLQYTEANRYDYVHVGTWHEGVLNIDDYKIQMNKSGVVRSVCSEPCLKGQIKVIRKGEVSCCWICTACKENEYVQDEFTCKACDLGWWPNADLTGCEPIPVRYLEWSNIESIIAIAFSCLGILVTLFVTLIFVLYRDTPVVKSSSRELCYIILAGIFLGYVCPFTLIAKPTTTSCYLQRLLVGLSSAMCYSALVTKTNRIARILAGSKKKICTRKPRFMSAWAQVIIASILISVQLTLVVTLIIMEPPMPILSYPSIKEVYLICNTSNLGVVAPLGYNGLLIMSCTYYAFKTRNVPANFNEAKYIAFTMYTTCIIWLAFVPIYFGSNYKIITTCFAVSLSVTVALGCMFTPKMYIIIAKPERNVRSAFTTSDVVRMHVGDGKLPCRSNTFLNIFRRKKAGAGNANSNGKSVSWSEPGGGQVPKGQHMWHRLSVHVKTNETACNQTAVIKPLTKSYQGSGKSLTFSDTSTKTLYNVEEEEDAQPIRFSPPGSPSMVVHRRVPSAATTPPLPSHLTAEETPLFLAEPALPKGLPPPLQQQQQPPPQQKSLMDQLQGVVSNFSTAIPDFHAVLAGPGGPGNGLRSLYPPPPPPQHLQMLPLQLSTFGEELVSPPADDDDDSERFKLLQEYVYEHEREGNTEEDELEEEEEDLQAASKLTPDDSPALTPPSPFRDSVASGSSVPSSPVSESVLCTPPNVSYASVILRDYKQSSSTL

By EC50 is commonly meant the concentration that produces a half-maximal response. Regarding `Cc1onc(O)c1C[C@@H](N)C(=O)O`, the EC50 in experiment [1], in [2] and in experiment [3] was over 1000 µM in each case.
Take `N[C@@H](CCCC(=O)O)C(=O)O` [(S)-2-AMINOADIPIC ACID]: the EC50 in experiment [4] is 140 µM; in experiment [5] it was 35 µM; in experiment [6], over 3000 µM; in experiment [7] it was over 1000 µM.
As usually defined, the IC50 is the concentration at which inhibition is half-maximal. A higher IC50 goes with lower potency. With `Cc1o[nH]c(=O)c1C(N)C(=O)O` (stereo not drawn), the IC50 (in experiment [8]; in experiment [9]; at Glutamate NMDA receptor [11]) was over 100 µM each time. Further, the values for the EC50 (in experiment [1]; in experiment [3]; at Glutamate NMDA receptor [10]) were over 1000 µM, over 1000 µM and 12 µM, respectively.
On to `N[C@H](CC(=O)O)C(=O)O` [D-ASPARTATE], for which the EC50 in [4], in experiment [5] and in [7] was over 1000 µM each time.
With `Cc1o[nH]c(=O)c1CCCCC(N)C(=O)O` (stereo not drawn), the EC50 in experiment [4], in experiment [5] and in experiment [7] was over 1000 µM each time.
In the case of `NC(CCCCCC(=O)O)C(=O)O` (stereo not drawn), the EC50 in experiment [4], in experiment [5] and in [7] was over 1000 µM throughout.
For the compound `Cc1onc(O)c1C[C@H](N)C(=O)O` [(S)-AMPA], the EC50 is 220 µM in experiment [1], over 3000 µM in experiment [12], over 1000 µM in experiment [2] and over 1000 µM in experiment [3].
Turning to `N[C@H](CCCC(=O)O)C(=O)O`, the EC50 in experiment [4], in experiment [5] and in experiment [7] was over 1000 µM each time.
For `N[C@@H](CC(=O)O)C(=O)O` [ASPARTIC ACID], the 50% effective concentration (EC50) in [4], in experiment [5] and in [7] was over 1000 µM each time.
On to `NC(CCCCC(=O)O)C(=O)O` (stereo not drawn), for which the EC50 in experiment [4], in experiment [5] and in experiment [7] was over 1000 µM each time.
In the case of `Cc1onc(O)c1CCCC(N)C(=O)O` (stereo not drawn), the EC50 was 410 µM in experiment [4], over 1000 µM in [5], over 3000 µM in [6] and over 1000 µM in experiment [7].
As for `Cc1onc(O)c1CCC(N)C(=O)O` (stereo not drawn), the EC50 was 82 µM in [4], over 1000 µM in experiment [5], over 3000 µM in experiment [6] and over 1000 µM in [7].
